High-throughput results deposited in PubChem by The Scripps Research Institute Molecular Screening Center.
Hits are enriched below; roughly 2.5% of the tested compounds scored in any of these assays.
ABHD4 inh = inhibitors of mouse ABHD4 | AID 720543 | 370,000 compounds, 0.54% hits | purified mABHD4, FP-Rh probe fluorescence polarization | inhibition, % at 8.92 µM;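 active = inhibition exceeding the mean over every tested compound plus 3 SD, cut at about 30% in these data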;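 also: 0% = plate median of compound wells and 100% = S159A mutant with DMSO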
Target sequence (Q8VD66 whole entry, looked up): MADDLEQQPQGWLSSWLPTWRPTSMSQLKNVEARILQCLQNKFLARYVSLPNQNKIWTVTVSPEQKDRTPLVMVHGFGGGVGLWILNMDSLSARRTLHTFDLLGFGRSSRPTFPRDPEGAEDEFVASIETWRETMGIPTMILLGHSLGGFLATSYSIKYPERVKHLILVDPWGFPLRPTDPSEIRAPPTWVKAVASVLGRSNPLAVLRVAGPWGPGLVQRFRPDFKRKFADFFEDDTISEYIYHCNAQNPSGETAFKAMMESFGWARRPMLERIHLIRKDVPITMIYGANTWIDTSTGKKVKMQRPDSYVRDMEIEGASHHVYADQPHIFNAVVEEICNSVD
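Test system: mABHD4 protein | Buffer or medium: HEPES pH 7.0 buffer, 150 mM NaCl, 0.01% Pluronic F-127 | Probe or stimulus: FP-Rh fluorescent activity-based probe, added after compound pre-incubation | Timing: Pre-incubation 45 min, probe exposure 60 min, at 25 °C | Technique: Fluorescence polarization, excitation 525 nm, emission 598 nm, BODIPY TMR filters | Repeats: Single well per compound (singlicate)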
PRMT1 FP inh = PRMT1 (human) inhibition, primary screen | Q99873 | recombinant PRMT1, activity-based probe fluorescence polarization | inhibition, % at 2.79 µM | 370,000 compounds, 1.3% hits | AID 652257;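 active = inhibition above about 21% made by adding two undisclosed values, limit read from the data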
TCR-CD3 inh = inhibitors of human TCR-CD3 interaction | AID 651800 | 360,000 compounds, 0.37% hits | TAMRA-labeled TCR probe fluorescence, biochemical | inhibition, % at 9.4 µM; in the data active = inhibition above about 19%;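 also: recombinant mutant TCR 2C K166C tagged with TAMRA read by polarization; 0% = receptor in buffer alone and 100% = receptor with positive control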
SIAE primary = blocks human sialic acid acetylesterase | 370,000 compounds, 0.69% hits | Q9HAT2 | inhibition, % at 9.66 µM | SIAE FP-Rh probe binding, fluorescence polarization;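 active = inhibition above a cutoff: mean of compounds within the control limits plus 3 SD of those, cut at about 17% in these data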;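 also: 0% = plate median of compound wells and 100% = probe without SIAE protein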
HTRA1 inhibitor = blocks human HTRA1 serine peptidase; Q92743; recombinant HTRA1, FP-rhodamine activity-based probe, fluorescence polarization; inhibition, % at 5.96 µM; 340,000 compounds, 0.5% hits; AID 504803; in the data active = inhibition above about 36%;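 also: 0% = enzyme with DMSO and 100% = wells lacking enzyme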
SIAE confirm = human SIAE inhibition, confirmation; shares compounds with SIAE primary; SIAE FP-Rh activity-based probe, fluorescence polarization; inhibition, % at 9.66 µM; 2,300 compounds, 13% hits; AID 1117263;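 active = mean inhibition of the replicates above the hit cutoff set in the primary screen, cut at about 17% in these data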;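 also: 0% = SIAE with DMSO and probe and 100% = probe without SIAE; inhibitors lower polarization as more probe stays unbound to SIAE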
Starred values were filed as active, the others as inactive; x = no result given.

SMILES	ABHD4 inh	PRMT1 FP inh	TCR-CD3 inh	SIAE primary	HTRA1 inhibitor	SIAE confirm
O=C(Cc1csc(NC(=O)c2ccc(F)cc2)n1)NO	2	-2	4	24*	14	17
CCCCN1C(=O)C(CC(=O)NCc2ccco2)CC(C(=O)N2CCOCC2)=C1C (stereo unspecified)	9	0	6	-1	6	x
CCc1ccccc1Nc1ccc(C(=O)O)cc1N	19	3	12	3	14	x
Cc1ccc(CNC(=O)C2CCN(S(=O)(=O)c3ccc4c(c3)CC(C)N4C(=O)C3CCC3)CC2)o1 (stereo unspecified)	0	5	6	2	-3	x
CC(=O)Nc1ccc(S(=O)(=O)NNC(=O)c2ccc([N+](=O)[O-])cc2)cc1	-10	7	-12	-5	-3	x
COc1ccc(C(C)(C)C)cc1NC(=O)Nc1ccc2c(c1)OCO2	-4	2	6	21*	4	6
c1ccc(Sc2ccncc2)cc1	0	-3	3	-6	2	x
COC(=O)C1CN(Cc2ccc(F)cc2)CCS(=O)(=O)N1Cc1cn(CCOC(C)=O)nn1 (stereo unspecified)	8	3	x	-6	x	x
CC1(C)CC(=O)C=C(Nc2ccc(F)c(Cl)c2)C1	1	0	7	-5	2	x
COc1ccc(C(=O)NC(=S)Nc2cccc3cc(O)ccc23)cc1OC	4	4	-3	28*	-13	6
Cc1ccc(NC2=CC(=O)CC(C)(C)C2)cc1Cl	-1	-3	4	20*	4	0
Oc1ccc(O)c(Cc2nc3ccccc3[nH]2)c1	11	30*	0	19*	7	3
CCC(C)(C)n1nnnc1C(c1cccnc1)N1CCN(c2cccc(C(F)(F)F)c2)CC1 (stereo unspecified)	-6	-1	0	2	-20	x
CCOc1ccccc1NC(=O)N1CCc2ccccc2C1	-1	0	0	18*	8	-1
COc1ccc(NC(=O)Nc2cccs2)cn1	10	7	0	18*	-1	5
O=C(CSc1nnc(SCc2cccc3ccccc23)s1)N/N=C/c1c[nH]c2ccccc12	-8	-2	8	30*	-28	0
CC(C)OP(=O)(OC(C)C)C(O)c1cccc([N+](=O)[O-])c1 (stereo unspecified)	-1	-2	0	1	6	x
NC(=O)c1nsc(C(=O)N(Cc2ccccc2Cl)C(C(=O)NCC2CCCO2)c2ccc(O)cc2)c1N (stereo unspecified)	0	2	-1	20*	-1	0
Cc1sc(NC(=S)Nc2ccc(F)cc2)c(C(N)=O)c1C	2	19	1	17*	-4	5
CCCCN(C(=O)c1cccc(-n2cccc2)c1)c1c(N)n(CCC)c(=O)[nH]c1=O	3	-2	9	1	-6	x
O=C(N/N=C\c1ccc(Cl)s1)c1ccc(Cn2cccn2)o1	1	0	-6	12	8	x
CCOC(=O)c1c(-c2ccccc2)csc1NC(=O)/C(C#N)=C/c1ccc(O)c(OC)c1	-9	-4	-9	19*	-38	14
O=S1(=O)CCOC(CO)CN1Cc1ccc(Cl)c(Cl)c1 (stereo unspecified)	-1	-2	-1	-3	4	x
O=C(Nc1cccc(S(=O)(=O)N2CCOCC2)c1)c1cn(-c2ccccc2)nc1-c1ccc(F)cc1	1	-3	0	23*	3	-22
C=CCN1[C@H](CO)[C@H](c2ccc(Br)cc2)[C@@H]1C#N	-1	-6	x	-2	x	x
SMILES	ABHD4 inh	PRMT1 FP inh	TCR-CD3 inh	SIAE primary	HTRA1 inhibitor	SIAE confirm
Cc1ccc(/C=C2\SC(=S)N(C3CCS(=O)(=O)C3)C2=O)cc1 (stereo unspecified)	-7	10	-8	-4	-1	x
CSc1nnc([C@@H](NC(=O)OC(C)(C)C)C(C)C)o1	-5	1	7	18*	6	9
O=C(NCc1cccc(F)c1)c1cccc2c1C(=O)c1ccc(N3CCCC3)cc1S2(=O)=O	x	x	x	x	-36	x
Cc1nc(C)c(-c2ccnc(/N=C/NO)n2)s1	-2	3	0	-2	1	x
COc1ccc(NC(=O)CCCN2C(=O)CN(C)C2=O)cc1Cl	5	3	-1	1	9	x
Cc1cccc(NC(=O)CSc2nc(N)cc(N)n2)c1	-2	2	-1	-4	-1	x
COc1cccc(NC(=O)Nc2nc(-c3ccc(OC)c(OC)c3)cs2)c1	8	-3	2	34*	3	-6
Nc1nc(C(F)(F)F)cc(=O)[nH]1	-1	-3	0	21*	5	-2
CCN=C1SC(CC(=O)Nc2ccc(N3CCOCC3)cc2)C(=O)N1CC (stereo unspecified)	1	-5	-7	19*	0	0
Nc1[nH]c(C(=O)c2ccccc2)c(-c2ccccc2Br)c1C(=O)NCCc1c[nH]c2ccccc12	18	2	0	19*	x	7
O=C(NCC(c1ccco1)N1CCc2ccccc21)c1ccccc1 (stereo unspecified)	2	2	-4	23*	4	3
O=C(Nc1ccc(Nc2ccccc2)cc1)c1cc([N+](=O)[O-])ccc1Cl	2	-3	2	24*	22	8
CCN(CC(=O)c1c(N)n(C)c(=O)n(C)c1=O)c1cccc2ccccc12	13	1	-5	20*	10	7
CN(Cc1cccc(C(F)(F)F)c1)C(=O)C1CCC(=O)N(CC2CCCCC2)C1 (stereo unspecified)	6	-4	1	0	2	x
COC(=O)c1ccc(-n2c(C)cc(C(=O)CSc3cccc[n+]3[O-])c2C)cc1	4	4	-5	-5	-2	x
COc1ccc(CN(C)CC(=O)Nc2ccccc2C(F)(F)F)c(OC)c1	13	1	7	20*	-1	1
COC(=O)C1=C(C(=O)OC)[C@@]2([C@@H](Cc3ccc(C)cc3)Nc3ccccc3)C=C[C@@H]1O2	-1	12	x	9	x	x
CCC1NC(=O)c2cc3ccccc3cc2-n2c1nc1cc(C)cc(C)c1c2=O (stereo unspecified)	-4	-1	-3	17*	-24	-1
CCn1c(CSc2ncn[nH]2)nc2cc(C(=O)O)ccc21	2	-3	8	7	10	x
N#CCCN(NC1=NS(=O)(=O)c2ccccc21)C(=O)c1ccccc1Br	x	x	x	x	14	x
CC(Sc1ccc(Cl)cc1)C(=O)NCC(c1ccco1)N1CCCCC1 (stereo unspecified)	-4	-4	-2	63*	-11	-2
